# SR-BI uptake up = enhances SR-BI lipid uptake from DiI-HDL. CHO ldlA[mSR-BI] cells, DiI-HDL uptake fluorescence, 3 h; 100 = double the neutral-control signal. activation, % at 12.5 µM. actives 0.096% (n = 320,000). AID 504775;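 active = mean replicate activation of at least 60% and every replicate at or above 60%; inconclusive = mean or all-replicate condition met, but not both; inactive = mean below 60% and not all replicates reaching 60%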
#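 Test system: SR-BI-overexpressing, LDLR-lacking CHO cells; Also added: labelled HDL, 10 µg/mL; Measured by: bottom-read cell fluorescence after medium removal, ex 550/em 595 nm; Timing: 3 h uptake period with compound, 37 °C; Buffer or medium: F12, 0.5% BSA, 25 mM HEPES; Doses: single compound concentration, delivered by pin transfer.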
# CAL PDZ FP-1 = CAL PDZ (human) peptide binding inhibition; purified CAL PDZ, TMR-peptide fluorescence polarization, 1 h; inhibition, % at 24.9 µM; actives 0.92% (n = 300,000);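 active = mean inhibition of at least 30% with at least half of replicates also reaching 30%; inconclusive = no clear call, values can overlap the other calls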
# SR-BI HDL uptake = blocks mouse SR-BI lipid uptake from DiI-HDL; Q61009; ldlA[mSR-BI] CHO cells, DiI-HDL uptake fluorescence, 3 h; inhibition, % at 12.5 µM; actives 0.96% (n = 320,000); AID 488896;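 active = mean replicate inhibition of at least 70% and a set share of replicates each scoring 70 or more; inconclusive = meets just one of the two criteria; inactive = fails both criteria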
# Target sequence (Q61009 whole entry, looked up): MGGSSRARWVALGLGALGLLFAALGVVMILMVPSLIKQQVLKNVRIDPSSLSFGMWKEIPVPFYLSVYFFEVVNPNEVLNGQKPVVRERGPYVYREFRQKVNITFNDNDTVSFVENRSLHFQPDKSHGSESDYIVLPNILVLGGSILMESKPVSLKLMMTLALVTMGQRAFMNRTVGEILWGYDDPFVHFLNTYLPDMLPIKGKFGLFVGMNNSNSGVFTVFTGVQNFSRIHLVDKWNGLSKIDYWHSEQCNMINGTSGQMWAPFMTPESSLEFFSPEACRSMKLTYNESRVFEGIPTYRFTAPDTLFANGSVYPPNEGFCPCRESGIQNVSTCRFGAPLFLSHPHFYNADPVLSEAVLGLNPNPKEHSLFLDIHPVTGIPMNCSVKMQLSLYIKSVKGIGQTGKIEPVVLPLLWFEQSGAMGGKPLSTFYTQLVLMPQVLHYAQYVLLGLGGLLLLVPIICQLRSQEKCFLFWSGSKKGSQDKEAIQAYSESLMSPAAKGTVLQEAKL
# CAL PDZ FP-2 = inhibitors of human CAL PDZ peptide binding. purified CAL PDZ, TMR-peptide fluorescence polarization, 1 h. actives 0.02% (n = 330,000). Q9HD26. inhibition, % at 20 µM. AID 504414;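 active = highest replicate inhibition of at least 40%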
#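 material = purified tagged CAL PDZ domain construct (CerCALP) | buffer or medium = sodium phosphate/NaCl buffer pH 7.4 with TCEP, IgG, Thesit | reagent = TMR-labelled reporter peptide T*-PRC34 bound in PDZ groove | incubation = 1 h room-temperature incubation prior to read | measured by = fluorescence polarization (mP) | evaluation = percent inhibition from loss of millipolarization | control set = unlabelled peptide and DMSO controls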
# dFosB act = enhances mouse delta FosB homodimer DNA binding; AID 493131; actives 0.99% (n = 340,000); purified delta FosB, TAMRA-CDK5 oligo fluorescence polarization; percent of positive-control signal above neutral wells; P13346; activation, % at 25 µM;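 active = mean activation above about 17%, with every replicate also reaching it, limit read from the data, passing the limit was not always enough; inconclusive = only one of the two conditions met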
# DiI quencher = counter-screen for SR-BI lipid transfer inhibitors: DiI fluorescence quenchers. shares compounds with SR-BI HDL uptake. AC50, µM (titrated, usually from 35 µM). AID 540326. actives 20% (n = 470). cell-free DiI-HDL fluorescence quenching, 30 min;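 active = quenching, a falling signal, with AC50 below a set limit tied to the top valid dose, actives reach about 32 µM in these data; inconclusive = no clear call, values can overlap the other calls; inactive = rising signal, and the rest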
# A number is an active result; – = inactive; ? = inconclusive; · = no result shown. Compounds with a hit are over-represented: about 2.8% of the library has one in this group of screens.
SMILES,SR-BI uptake up,CAL PDZ FP-1,SR-BI HDL uptake,CAL PDZ FP-2,dFosB act,DiI quencher
C[C@@H]1COC(=O)[C@H](NC(=O)OCC2c3ccccc3-c3ccccc32)C/C=C\C[C@@H](CC(=O)N[C@H](CO)Cc2ccccc2)C(=O)N1,–,–,81,–,–,–
COc1ccc(OC)c(NC(=O)CCC(=O)N(Cc2ccc(OC)c(OC)c2)c2nccs2)c1,–,–,?,–,–,–
Cc1sc2ncnc(N/N=C/c3ccc(O)cc3)c2c1C,–,–,–,–,–,·
Cc1ccc(C(=O)COc2cc(O)c3c(=O)cc(-c4ccccc4)oc3c2)cc1,–,–,78,–,–,–
Cc1ccc(OCc2cc(C(=O)N3CCCC3)no2)cn1,–,–,–,–,–,·
CC1CN(Cc2ccccc2)C(=S)N(c2ccccc2)C1=O (stereo not drawn),–,–,–,–,–,·
O=C(CSc1nc2ccc(Cl)cc2[nH]1)c1c[nH]c2ccccc12,–,·,–,–,–,·
CC(C)(C)OC(=O)NCCCCCNC(=O)c1ncn(Cc2ccccc2)c1C(=O)NCCCCCNC(=O)OC(C)(C)C,–,–,–,–,–,·
COCCN(Cc1cn(C)nc1-c1ccc(Oc2ccccc2)cc1)C(C)C,–,·,81.9,–,–,–
CN(C(=O)c1cccc(NC(=O)Cc2ccc(NC(=O)C3CCN(C(=O)C4CC4)CC3)cc2)c1)C1CCCCC1,–,–,–,–,–,·
CC1CCc2c(sc(Nc3nc4c(F)cccc4s3)c2C(N)=O)C1 (stereo not drawn),–,–,80,–,–,3.3µM
O=C(NCC1CCCO1)c1ccc2c(c1)N(Cc1ccc(F)cc1Cl)C(=O)CS2 (stereo not drawn),–,–,–,–,–,–
CCOc1cccc(-c2c(C(=O)N/N=C/c3sccc3C)nnn2-c2nonc2N)c1,–,–,–,–,–,·
CC(/C=C/c1ccccc1)=N/NC(=O)c1cnccn1,–,–,–,–,–,·
O=C(NCCc1ccccc1)c1ccc(NC(=O)C2CCCC2)cc1,–,–,–,–,–,·
CNC(=O)c1ccc(Nc2nnc(-c3ccc(O)cc3)c3ccccc23)cc1,–,–,99.1,–,?,–
Cc1nn(-c2ccccc2)c(C)c1/C=N/NC(=O)c1cc(O)cc(O)c1,–,·,–,–,–,·
COc1ccc(NC(=O)c2c(Nc3ccccc3)sc(C(=O)c3ccc(F)cc3)c2N)cc1,–,–,122,–,–,0.18µM
COc1cc(/C=C(/C#N)c2ccccc2)ccc1Oc1ccc([N+](=O)[O-])cn1,–,–,–,–,–,·
Cc1ccc(CNS(=O)(=O)c2ccc3c(c2)NC(=O)C(C)S3)cc1 (stereo not drawn),–,–,–,–,–,·
O=C1NC2=C(C(=O)CCC2)C(c2cccc([N+](=O)[O-])c2)N1 (stereo not drawn),–,·,–,–,–,·
CN(C)C(=O)c1ccc(Nc2nnc(-c3ccc(O)cc3)c3ccccc23)cc1,–,–,–,–,–,·
COc1ccc2sc(-c3ccccc3OC)c(C#CCCO)c2c1,–,–,–,–,–,·
Cc1c(C(=O)OCc2nc3ccsc3c(=O)[nH]2)oc2ccccc12,–,–,–,–,–,·
COC(=O)c1ccccc1NC(=O)COC(=O)C1CCCCC1,–,–,–,–,–,·
SMILES,SR-BI uptake up,CAL PDZ FP-1,SR-BI HDL uptake,CAL PDZ FP-2,dFosB act,DiI quencher
O=C(c1ccc(S(=O)(=O)NCc2ccco2)cc1)N1CCN(Cc2ccccc2)CC1,–,–,–,–,–,–
Cc1ccc(C)c(NC(=O)C(OC(=O)c2cc[n+]([O-])cc2)c2ccccc2)c1 (stereo not drawn),–,–,–,–,–,·
CC1CCCCC1NC(=O)c1nn(C)c2c1CS(=O)(=O)c1ccccc1-2 (stereo not drawn),–,–,78,–,–,–
Cc1onc(-c2ccccc2)c1C(=O)NC(=S)NNC(=O)c1ccncc1,–,–,–,–,–,·
C/C(=N\NC(=O)c1nnn(-c2nonc2N)c1CSc1ccccc1)c1cccnc1,–,–,–,–,–,·
CCOC(=O)c1c(NC(=O)c2ccc(C)cc2)sc2c1CC(C)(C)OC2,–,–,–,–,–,·
COc1cc(OC)cc(C(=O)N[C@H](C(=O)OCC(=O)c2ccc3c(c2)NC(=O)CO3)C(C)C)c1,–,–,–,·,–,–
COc1ccc(-c2nc(CN3CCC(C(=O)N4CCOCC4)CC3)c(C)o2)cc1C,–,–,–,–,–,·
O=C(Nc1nc2c(F)cccc2s1)C1CC1,–,–,–,–,–,·
CN(Cc1cccs1)C(=O)Cn1cnc2ccccc2c1=O,–,–,–,–,–,·
Cc1ccccc1C(=O)N1CCc2cc(-c3nc(NC(=O)Cc4ccc5c(c4)OCO5)sc3C)ccc21,–,–,–,–,–,–
O=C(Nc1nc(NC(=O)c2ccco2)n(-c2ccccc2)n1)c1ccccc1,–,–,122.5,–,–,1.97µM
CN(CC(=O)Nc1ccccc1Cl)C(=O)COC(=O)C1CC1,–,–,–,–,–,·
CCOC(=O)N1CCC(NC(=O)c2ccc3c(c2)N(Cc2ccc(F)cc2)CCS3)CC1,–,–,72,–,–,–
CNc1nc(-c2ccc3c(c2)CCN3C(=O)c2ccc(F)cc2)cs1,–,–,–,–,–,–
CNS(=O)(=O)c1cccc(C(=O)NCC(c2ccco2)N(C)C)c1 (stereo not drawn),·,–,·,–,–,·
CCCCCCCCOC(=O)CCc1c(C)[nH]c(=S)[nH]c1=O,–,–,80,–,–,–
CC(C)C(C(=O)OCC(=O)c1ccc2c(c1)NC(=O)CO2)N1C(=O)c2ccccc2C1=O (stereo not drawn),–,–,–,–,22.9,–
Cc1cc2oc(=O)cc(CN3CCN(C/C=C/c4ccccc4)CC3)c2cc1O,–,–,75.6,–,24.6,–
Cc1ccc(C)c(Cn2ncc3ccccc32)c1,–,–,–,–,–,·
CC(OC(=O)c1cccc(NS(C)(=O)=O)c1)C(=O)Nc1ccc(N2CCOCC2)cc1 (stereo not drawn),–,–,78,–,–,–
COc1ccc(CN(C(=O)c2snc(C(N)=O)c2N)C(C(=O)NC2CCCC2)c2cc(OC)ccc2OC)cc1 (stereo not drawn),·,·,·,–,–,·

# From PubChem
